Assay results collected from several papers.
Compare with care: the assays were run in different laboratories.

Cc1cc(S(=O)(=O)NC2CC(N3CCN(CC4CCN(c5ccc(NC6CCC(=O)NC6=O)cc5C)CC4)CC3)C2)ccc1Nc1ncc(C(F)(F)F)c(N2CCC[C@](C)(O)C2)n1 (stereo partly drawn)  scaled CLint (metabolic stability; rat, liver microsomes; 1 µM): < 21 mL/min/kg
CC(C)[C@@H](N)C(=O)OC[C@H]1O[C@@](C#N)(c2ccc3c(N)ncnn23)[C@H](O)[C@@H]1O  CC50 (HEp-2; cell growth or viability, CCK-8; 5 days): > 100 µM
Cc1cc(S(=O)(=O)NC2CC(N3CCN(CC4CCN(c5ccc6c(c5F)n(C)c(=O)n6C5CCC(=O)NC5=O)CC4)CC3)C2)ccc1Nc1ncc(C(F)(F)F)c(N2CCCC(C)(O)C2)n1 (stereo not drawn)  scaled CLint (metabolic stability; rat, liver microsomes; 1 µM): < 21 mL/min/kg
NC/C(=C\F)COc1cccc(Cn2c(=S)[nH]c(=O)c3[nH]cnc32)c1  inhibition (Solute carrier organic anion transporter family member 1B3 (SLCO1B3, Homo sapiens, UniProt Q9NPD5); transporter uptake, inhibitor; 30 µM): < 50%
N#C[C@@]1(c2ccc3c(N)ncnn23)O[C@H](COC(=O)c2ccccc2)[C@@H](O)[C@H]1O  CC50 (HEp-2; cell growth or viability, CCK-8; 5 days): 79.2 µM
C[C@H]1[C@@H](C(=O)NCc2nc(-c3ccc(C#N)cc3)cs2)CCCN1C(=O)[C@H]1CCO1  microsomal CLint (metabolic stability; male Sprague-Dawley rat, liver microsomes; 0.5 µM): 45 µL/min/mg
CNS(=O)(=O)c1ccc(Nc2ncc(C(F)(F)F)c(N3CCC(C)(O)CC3)n2)c(C)c1  scaled CLint (metabolic stability; rat, liver microsomes; 1 µM): 38 mL/min/kg
COCC(=O)N1CCC[C@H](C(=O)NCc2nc(-c3ccccc3)cs2)C1  scaled CLint (metabolic stability; male Sprague-Dawley rat, hepatocytes; 0.5 µM): 32 mL/min/kg
O=C1CCC(N2C(=O)c3cccc(NCCc4cn(Cc5ccc(-c6nc7cc(-c8ccccc8)ccn7c6Nc6ccc(C(=O)O)cc6)cc5)nn4)c3C2=O)C(=O)N1 (stereo not drawn)  CC50 (MCF7; cell growth or viability; 72 h): 108 µM
CC(C)(N)COCC(=O)N1CCC[C@H](C(=O)NCc2nc(-c3ccc(C(F)(F)F)cc3)cs2)C1  scaled CLint (metabolic stability; male Sprague-Dawley rat, liver microsomes; 0.5 µM): 22 mL/min/kg
Nc1ccn([C@@H]2O[C@H](CO)[C@@H](O)C2(F)F)c(=O)n1  viability (MCF7; cell growth or viability, MTT; 10 µg/mL, 24 h): 20.7%
C[C@]1(O)CCCN(c2nc(Nc3ccc(S(=O)(=O)N[C@H]4CC[C@H](CN5CCN(c6ccc(C7CCC(=O)NC7=O)c(F)c6)CC5)CC4)cc3F)ncc2C(F)(F)F)C1 (stereo partly drawn)  scaled CLint (metabolic stability; rat, liver microsomes; 1 µM): < 21 mL/min/kg
NCCOCC(=O)N1CCC[C@H](C(=O)NCc2nc(-c3ccc(C4CC4)cc3)cs2)C1  microsomal CLint (metabolic stability; human, liver microsomes; 0.5 µM): < 3 µL/min/mg
O=C(Nc1ccc(S(=O)(=O)O)c2ccccc12)c1ccc(=O)oc1  CC50 (TZM-bl; cell growth or viability, resazurin): > 12.5 µM
COc1ccc2c(c1)CN(C(=O)CCN1CCC(Cc3ccccc3)CC1)CC[S@@+]2[O-]  clearance (male human, plasma; intravenous, 0.15 mg/kg, healthy volunteers): 223 mL/min
CC(C)C(=O)OC[C@H]1O[C@@H](n2ccc(NO)nc2=O)[C@H](O)[C@@H]1O  CC50 (HEp-2; cell growth or viability, CCK-8; 5 days): 50.1 µM
COCC(=O)N1CCC[C@H](C(=O)NCc2nc(-c3ccc(C#N)cc3)cs2)C1  scaled CLint (metabolic stability; male Sprague-Dawley rat, hepatocytes; 0.5 µM): 22 mL/min/kg
Cc1cc(S(=O)(=O)N[C@H]2CC[C@H](CN3CCN(c4ccc(C5CCC(=O)NC5=O)c(Cl)c4)CC3)CC2)ccc1Nc1ncc(C(F)(F)F)c(N2CCC[C@](C)(O)C2)n1 (stereo partly drawn)  scaled CLint (metabolic stability; human, liver microsomes; 1 µM): 20 mL/min/kg
CCOCC(=O)N1CCC[C@H](C(=O)NCc2nc(-c3ccc(C)nc3)cs2)C1  scaled CLint (metabolic stability; male Sprague-Dawley rat, hepatocytes; 0.5 µM): 27 mL/min/kg
C[C@]1(O)CCCN(c2nc(Nc3ccc(S(=O)(=O)N[C@@H]4CCN(CC5CCN(c6ccc(C7CCC(=O)NC7=O)cc6F)CC5)C[C@H]4F)cc3F)ncc2C(F)(F)F)C1 (stereo partly drawn)  scaled CLint (metabolic stability; human, liver microsomes; 1 µM): 22 mL/min/kg
CC[C@H](C)[C@H](N)C(=O)OC[C@H]1O[C@@](C#N)(c2ccc3c(N)ncnn23)[C@H](O)[C@@H]1O  CC50 (HEp-2; cell growth or viability, CCK-8; 5 days): > 100 µM
